This is an account of results in the RNAGym collection of RNA variant scans (doi:10.1038/s41586-018-0170-7).

Sequences and labels used below:
B1: tRNA (parent)
chain: GUUCCGUUGGCGUAAUGGUAACGCGUCUCCCUCCUAAGGAGAAGACUGCGGGUUCGAGUCCCGUACGGAACG

This series covers variants of B1. Put plainly: yeast fitness, log relative to wild type (ln ratio); higher = fitter; tRNA-Arg(CCU), competitive growth, 37 C, 1 M NaCl. Summed up: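 Variants were counted by 125 bp paired-end Illumina sequencing after pools of a combinatorial tRNA-Arg(CCU) library, held on a HIS3 centromeric plasmid in BY4742 lacking the chromosomal gene, grew ~6.5 generations (~26.5 h) in SC-HIS 1M NaCl at 37 °C. Each genotype's fitness is the natural log of its generations relative to the wild type's. Generations were OD-scaled log2 output/input frequencies, inverse-variance weighted over replicates.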
As for G6A C46U C66A A70U, the “yeast fitness (ln)” value is -0.0387.
The figure for G1A U2G G6U A43C A70U is -0.257; for G1A G6U C27U C46U C66U A70U it is -0.29.
The figure for G6U C46U C71U is -0.413.
Turning to G1A U2C G6A C46U C66A A69G A70G C71U, the “yeast fitness (ln)” value is -0.172.
The figure for C27U A43C C66U A70U is -0.147.
Regarding G1A C66U A70U C71U, the “yeast fitness (ln)” value is -0.212.
As for G1A U2G G6U C66U, the “yeast fitness (ln)” value is -0.203.
Under U2C C27U C46U A69G A70U C71U stands -0.216; under G1A U2C G6U C66U A69G A70G C71U, -0.221.
Under G1A U2G G6U C27U C66A C71U stands -0.273.
The figure for G1A U2C G6U C27U A43C C46U C66U A70G C71U is -0.0871; for G6A A43C C71U it is -0.144.
G1A G6U A43C C46U A70U: the “yeast fitness (ln)” value is -0.219.
As for U2C G6A C27U A43C C46U, the “yeast fitness (ln)” value is -0.0171.
Under G1A U2G C27U A43C C46U A70U stands -0.229; under G1A U2G C27U A43C C46U A69G A70U, -0.161.
With U2G G6A C27U A43C C46U C66A A70G, the “yeast fitness (ln)” value is -0.132.
Under G1A U2G A43C C66A A70G C71U stands -0.333; under U2G G6U A43C C66A A70U, -0.0132.
As for U2G G6U C46U A70G, the “yeast fitness (ln)” value was -0.104.
The figure for U2C C27U C66U A69G A70U C71U is -0.453; for G1A G6A C27U A43C C46U C66U it is -0.131; for G6A C27U C66A C71U it is -0.168.
The figure for G1A U2G G6A C27U A43C C66U A70G is -0.337; for U2C C46U C66U C71U it is -0.0488.
Under G1A C27U C46U C66A A70U stands -0.182; under C27U C66A A70G C71U, -0.194; under U2C C27U C66U A69G A70U, -0.188.
Take G1A U2C A43C C46U C66U A69G A70G: the “yeast fitness (ln)” value was -0.0919.
Under G1A G6U C27U C46U A70G stands -0.191; under G1A U2G G6U C46U C66A A69G A70U C71U, -0.227.
The figure for G1A G6U A70G C71U is -0.148; for G6U A69G A70U C71U it is -0.394; for U2G G6U C27U A43C C66U A70U C71U it is -0.441.
The figure for G1A U2G G6U C27U A43C C66U A69G C71U is -0.764.
For the variant U2C C66U A69G A70U, the “yeast fitness (ln)” value is -0.0622.
As for U2G G6U C66U A70G C71U, the “yeast fitness (ln)” value is -0.151.
As to A43C A69G A70U C71U, the “yeast fitness (ln)” value was -0.337.
The figure for U2C G6U C27U A43C C46U A70G C71U is -0.132.
As to U2C C27U C46U C66U C71U, the “yeast fitness (ln)” value was -0.132.
Under U2G G6A C27U A43C C46U A70U stands -0.119; under A43C C46U A69G A70G, -0.0166.
The figure for U2G G6A C66U A69G A70U is -0.00753; for G1A G6A C27U C46U A69G C71U it is -0.238; for U2C C27U C46U C66U it is -0.0297.
As to G1A U2C G6U A43C C46U C66U A70U, the “yeast fitness (ln)” value is -0.167.
Under U2G G6U C27U C46U C66A C71U stands -0.147; under U2C G6A C27U C66A A69G A70G C71U, -0.0666; under G1A G6U C27U C46U C66U A69G A70U, -0.454.
The figure for A43C C66U A70G is -0.0981.
Under C27U A43C C46U C66U A69G A70G stands -0.211.
For U2C C27U C46U C66A A70U, the “yeast fitness (ln)” value is -0.0366.
The figure for U2C C27U C46U C66A A70G is -0.137; for G1A U2G A43C C46U it is -0.042.
Under A43C C46U C66U A69G A70G stands -0.117; under A43C C46U C66U A69G A70U, -0.121; under U2C G6U C27U A43C C46U C66A C71U, -0.17.
Consider G6A C27U C46U C66U A69G C71U, for which the “yeast fitness (ln)” value was -0.446.
Take G1A U2C G6U C46U C66A A70U C71U: the “yeast fitness (ln)” value was -0.0961.
Under U2G G6U C66U A70G stands -0.154; under G1A G6U C46U C66U C71U, -0.057.
G6U A43C C66A A70U: the “yeast fitness (ln)” value is -0.307.
The figure for G6A C27U A43C is -0.131.
G1A G6U A43C A70G C71U: the “yeast fitness (ln)” value is -0.383.
The figure for U2G C66A is -0.0285.
As for G6A C27U C46U A69G A70U, the “yeast fitness (ln)” value is -0.257.
The figure for U2C G6U C66U A69G A70G C71U is -0.346; for U2G G6U C46U C66U A69G A70U it is -0.264.
Under G6U A43C C46U A70U stands -0.173; under U2G G6U C66U A69G A70U, -0.409; under U2G G6A C27U C66U A69G A70U C71U, -0.4.
Under G1A C66U stands -0.0546.
U2C C27U A43C C46U C66U A70G: the “yeast fitness (ln)” value is -0.0949.
The figure for G1A U2G A43C C46U C66U C71U is -0.223.
Turning to U2C G6U C27U C46U A70U C71U, the “yeast fitness (ln)” value is -0.171.
Take G6A C66A A70U: the “yeast fitness (ln)” value is -0.158.
The figure for G1A U2G G6A A43C C46U C66U is -0.23; for G6U A70U C71U it is -0.14; for G1A U2C G6A C46U A70G C71U it is -0.00868.
The figure for U2G G6U C27U A43C C66A A69G C71U is -0.445.
Consider C46U C66U A70U C71U, for which the “yeast fitness (ln)” value is -0.148.
The figure for G1A A43C A70G is -0.159; for G1A G6U C46U it is -0.0505.
